For orientation: IC50 means the concentration at which inhibition is half-maximal. A high value points to weaker potency in that assay.

The record followed here is ChEMBL document CHEMBL1828544, “Structural modification of honokiol, a biphenyl occurring in Magnolia officinalis: the evaluation of honokiol analogues as inhibitors of angiogenesis and for their cytotoxicity and structure-activity relationship” (J Med Chem, 2011).

The species named for test [1] is Danio rerio. Nature of the test: Antiangiogenic activity in fli-1:enhanced GFP expressing transgenic zebrafish embryo assessed as inhibition of neovacularisation at 10 uM after 24 hrs relative to control. It is filed as functional. The method, boiled down:
(§1)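 fli-1:EGFP transgenic zebrafish embryos sorted at about 6 hpf (6 per well), exposed in embryo water to compound at 5–40 μM for 24 h. Then anesthetized with 0.05% 2-phenoxyethanol, photographed and quantified.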

For a further test, the system named is HUVEC. Nature of the test: Antiproliferative activity against human HUVEC cells after 24 hrs by MTT assay. It counts as functional, cell-based. The method, boiled down:
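Primary HUVECs grown on gelatin in M-199 with 20% FBS, 10 ng/mL bFGF, 2 ng/mL VEGF, 5% CO2, 37 °C. Cells (5 × 10^3/well) exposed to a range of compound concentrations for 24 h. MTT added for 3 h, formazan dissolved in DMSO, absorbance read at 570 nm. IC50 from percentage growth versus untreated control.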
(Tetrazolium dyes change colour on reduction, which living cells bring about.)

Test [2] is filed under the species Danio rerio. Nature of the test: Antiangiogenic activity in fli-1:enhanced GFP expressing transgenic zebrafish embryo assessed as inhibition of neovacularisation at 40 uM after 24 hrs relative to control. It is filed as functional. The method, boiled down: as §1
A further test deals with A549. Nature of the test: Antiproliferative activity against human A549 cells after 24 hrs by MTT assay. It counts as functional, cell-based. The following applies: A549, 24 h. In short, it runs like this: (§2)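 Cells (5 × 10^3/well) kept at 37 °C, 5% CO2 and treated with varied compound concentrations for 24 h. MTT given for a further 3 h, precipitate dissolved in DMSO, absorbance taken at 570 nm. IC50 calculated from percentage growth relative to untreated control.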

Test [3] is filed under the species Danio rerio. The test can be described thus: Antiangiogenic activity in fli-1:enhanced GFP expressing transgenic zebrafish embryo assessed as inhibition of neovacularisation at 20 uM after 24 hrs relative to control. It is filed as functional. The method, boiled down:
as §1

The species named for test [4] is Danio rerio. Nature of the test: Antiangiogenic activity in fli-1:enhanced GFP expressing transgenic zebrafish embryo assessed as inhibition of neovacularisation at 5 uM after 24 hrs relative to control. It is filed as functional. In short, it runs like this:
as §1

A further test relates to HepG2. Nature of the test: Antiproliferative activity against human HepG2 cells after 24 hrs by MTT assay. It is filed as functional, cell-based. The following applies: HepG2, 24 h. The method, boiled down:
as §2

Test [5] can be described thus: Antiproliferative activity against mouse LL/2 cells after 24 hrs by MTT assay. It counts as functional, cell-based. The following applies: Lewis lung carcinoma. In short, it runs like this: as §2

Molecules are shown by their SMILES. The source made the active and inactive calls. The rule behind the calls is not given here.

As for `C=CCc1cc(-c2ccc(OC)cc2)cc(CC=C)c1O`, the “inhibition (INH)” value in the test listed under Danio rerio [1], in the test filed under Danio rerio [2] and in the test filed under Danio rerio [3] was <25% in each case. For the same compound, the IC50 with HUVEC was > 100 µM; in the test with A549, 75.6 µM; with HepG2 it was 69.2 µM; in test [5], 60.3 µM. Moreover, the inhibition entry in the test listed under Danio rerio [4] was “inactive”.
In the case of `C=CCc1ccc(OCC)c(-c2ccc(O)c(CC=C)c2)c1`, the IC50 is 68.2 µM with HUVEC, 81.6 µM in the test with A549, 71.5 µM with HepG2 and 67.6 µM in test [5].
Regarding `C=CCc1cc(-c2ccccc2C(F)(F)F)ccc1O`, the “inhibition (INH)” value in the test filed under Danio rerio [1], in the test filed under Danio rerio [2] and in the test filed under Danio rerio [3] was <25% each time. Besides, the IC50 in the test with HUVEC was 82 µM; with A549, 59.7 µM; in the test on HepG2 it was 52.4 µM; in test [5], 60.3 µM. Also, the inhibition result in the test filed under Danio rerio [4] was “inactive”.
As to `C=CCc1cc(-c2cccc([N+](=O)[O-])c2)cc(CC=C)c1O`, the “inhibition (INH)” value in the test listed under Danio rerio [1], in the test listed under Danio rerio [2] and in the test filed under Danio rerio [3] was <25% throughout. The IC50 is > 100 µM in the test on HUVEC, 80 µM in the test on A549, 80.5 µM in the test with HepG2 and 56.5 µM in test [5]. In addition, the inhibition result in the test filed under Danio rerio [4] was “inactive”.
Consider `C=CCc1ccc(O)c(-c2ccc(OC(C)C)c(CC=C)c2)c1`, for which the “inhibition (INH)” value in the test listed under Danio rerio [1] and in the test filed under Danio rerio [3] was <25% in each case. In addition, the IC50 with HUVEC is 70.5 µM; in the test with A549, 42.7 µM; in the test on HepG2 it was 48.4 µM; in test [5] it was 49.1 µM. Moreover, in the test filed under Danio rerio [4], the inhibition result was “inactive”.
For `C=CCc1cc(CO)c(O)c(-c2ccc(O)c(CC=C)c2)c1`, the IC50 was > 100 µM in the test on HUVEC, > 135 µM in the test on A549, > 135 µM with HepG2 and > 135 µM in test [5].
Turning to `C=CCc1ccc(OCCC)c(-c2ccc(O)c(CC=C)c2)c1`, the “inhibition (INH)” value in the test filed under Danio rerio [1], in the test listed under Danio rerio [2] and in the test filed under Danio rerio [3] was <25% throughout. Also, the IC50 in the test with HUVEC came out at 73.3 µM; in the test on A549, 53.8 µM; with HepG2, 49.9 µM; in test [5], 45.8 µM. In addition, the inhibition result in the test listed under Danio rerio [4] is “inactive”.
`C=CCc1ccc(OC)c(-c2ccc(OC)c(CC=C)c2)c1`: the IC50 with HUVEC is > 100 µM; with HepG2, > 136 µM; in test [5] it was > 136 µM.
As for `C=CC(C)(C)c1cc(-c2ccc(OC)cc2)ccc1O`, the IC50 was > 100 µM with HUVEC, > 100 µM with A549, 91 µM in the test with HepG2 and > 100 µM in test [5].
For the compound `C=CCc1cc(C=O)c(OCC(=O)OCC)c(-c2ccc(OCC(=O)OCC)c(CC=C)c2)c1`, the IC50 with HUVEC is 86.9 µM; with A549 it was > 85.8 µM; in the test on HepG2 it was > 85.2 µM; in test [5], 26.1 µM.
Turning to `C=CCc1cc(-c2cc(F)cc(F)c2)ccc1O`, the “inhibition (INH)” value in the test listed under Danio rerio [1], in the test listed under Danio rerio [2], in the test listed under Danio rerio [3] and in the test listed under Danio rerio [4] was <25% each time. For the same compound, the IC50 with HUVEC was 80 µM; in the test with A549 it was > 100 µM; with HepG2 it was > 100 µM; in test [5], 78.2 µM.
Regarding `C=CCc1ccc(OC)c(-c2ccc(OC)cc2)c1`, the IC50 in the test with HUVEC is > 100 µM; in the test on A549, 95.4 µM; in the test on HepG2, > 100 µM; in test [5] it was 71.1 µM.
Take `C=CCc1ccc(O)c(-c2cccc([N+](=O)[O-])c2)c1`: the “inhibition (INH)” value in the test listed under Danio rerio [1] and in the test filed under Danio rerio [3] was <25% each time. The IC50 with HUVEC was 79.1 µM; with A549 it was > 100 µM; with HepG2, 62.3 µM; in test [5], 61.4 µM. Also, in the test filed under Danio rerio [4], the inhibition result is “inactive”.
For `C=CCc1ccc(OC(C)C)c(-c2ccc(OC(C)C)c(CC=C)c2)c1`, the IC50 with HUVEC is > 100 µM; in the test with A549, > 114 µM; in the test on HepG2 it was > 114 µM; in test [5], > 114 µM.
For the compound `C=CCc1cc(-c2ccc(F)cc2)ccc1O`, the IC50 (in the test with HUVEC; in the test with A549; in the test with HepG2; in test [5]) was > 100 µM throughout.
In the case of `C=CCc1ccc(O)c(-c2ccc(OCC)c(CC=C)c2)c1`, the IC50 in the test with HUVEC was 67.1 µM; in the test with A549, 51 µM; in the test with HepG2, 73.8 µM; in test [5] it was 61.6 µM.
As for `C=CCc1ccc(OCCC)c(-c2ccc(OCCC)c(CC=C)c2)c1`, the IC50 with HUVEC is > 100 µM; with A549 it was > 114 µM; in the test with HepG2 it was > 114 µM; in test [5], > 114 µM.
With `C=CCOc1ccc(-c2ccc(OC)cc2)cc1CC=C`, the IC50 (in the test with HUVEC; in the test on A549; in the test on HepG2; in test [5]) was > 100 µM throughout.
On to `C=CCc1cc(-c2cccc(SC)c2)ccc1O`, for which the IC50 in the test with HUVEC was > 100 µM; in the test with A549, 66 µM; in the test with HepG2, > 100 µM; in test [5] it was > 100 µM.
Consider `C=CCc1cc(-c2cccc(C(F)(F)F)c2)ccc1O`, for which the IC50 with HUVEC came to 76 µM; with A549, 73 µM; in the test with HepG2, 58.3 µM; in test [5] it was 65.9 µM.
The matching figures for `C=CCc1cc(-c2ccc(C(F)(F)F)cc2)ccc1OC`: > 100 µM, > 100 µM, 89 µM and 78.8 µM.
The matching figures for `C=CCc1cc(-c2ccc(OC)c(OC)c2)ccc1O`: > 100 µM, > 100 µM, > 100 µM and > 100 µM.
Turning to `C=CCc1ccc(OCC(=O)OCC)c(-c2ccc(OCC(=O)OCC)c(CC=C)c2)c1`, the IC50 in the test with HUVEC was > 100 µM; in the test on A549 it was > 91.3 µM; in the test on HepG2, 68.9 µM; in test [5], > 91.3 µM.
On to `C=CCc1cc(-c2cccc(NC(C)=O)c2)ccc1OC`, for which the IC50 is > 100 µM with HUVEC, > 100 µM with A549, 60.1 µM in the test with HepG2 and 65.1 µM in test [5].
Regarding `C=CCc1ccc(OCC)c(-c2ccc(OCC)c(CC=C)c2)c1`, the IC50 in the test with HUVEC was > 100 µM; in the test with A549 it was > 124 µM; in the test on HepG2, > 124 µM; in test [5] it was > 124 µM.
As to `C=CCc1cc(-c2ccc(OC)cc2)ccc1O`, the IC50 (with HUVEC; with A549; in the test with HepG2; in test [5]) was > 100 µM each time.
Regarding `C=CCc1ccc(OC)c(-c2ccc(O)c(CC=C)c2)c1`, the IC50 in the test on HUVEC stood at 61.8 µM; with HepG2, 57.5 µM; in test [5], 108 µM.
As to `C=CCc1ccc(O)c(-c2ccc(O)cc2)c1`, the “inhibition (INH)” value in the test listed under Danio rerio [1] and in the test filed under Danio rerio [3] was <25% in each case. Moreover, the IC50 with HUVEC is 64.3 µM; with A549 it was 76.2 µM; with HepG2 it was 89 µM; in test [5], > 100 µM. For the same compound, the inhibition entry in the test listed under Danio rerio [4] was “inactive”.
As for `C=CCc1cc(-c2cccc([N+](=O)[O-])c2)ccc1OC`, the IC50 (with HUVEC; in the test on A549; in the test with HepG2; in test [5]) was > 100 µM each time.
With `C=CCc1cc(-c2ccc(OC)cc2OC)ccc1O`, the IC50 (in the test with HUVEC; in the test with A549; in the test with HepG2; in test [5]) was > 100 µM in each case.
As for `C=CCc1cc(-c2ccccc2)ccc1O`, the IC50 (in the test on HUVEC; in the test on A549; in the test with HepG2; in test [5]) was > 100 µM each time.
For the compound `C=CCc1cc(-c2ccc(OC)cc2)ccc1OC`, the IC50 (in the test on HUVEC; in the test with A549; in the test on HepG2; in test [5]) was > 100 µM in each case.
`C=CCc1cc(CO)c(O)c(-c2cc(CO)c(O)c(CC=C)c2)c1`: the IC50 was > 100 µM with HUVEC, > 123 µM in the test on A549, > 123 µM in the test on HepG2 and > 123 µM in test [5].
Regarding `C=CCOc1ccc(-c2cccc([N+](=O)[O-])c2)cc1CC=C`, the IC50 (in the test on HUVEC; in the test on A549; with HepG2; in test [5]) was > 100 µM each time.
`C=CCc1cc(-c2cccc(OC)c2)ccc1O`: the IC50 (with HUVEC; with A549; in the test on HepG2; in test [5]) was > 100 µM in each case.
Consider `C=CCc1ccc(O)c(-c2ccc(OCCC)c(CC=C)c2)c1`, for which the IC50 in the test with HUVEC is 89.3 µM; in the test on A549, 82.4 µM; in the test with HepG2, > 130 µM; in test [5], 64.8 µM.
Regarding `C=CCc1ccc(OC)c(-c2cccc([N+](=O)[O-])c2)c1`, the IC50 in the test on HUVEC is > 100 µM; in the test with A549, > 100 µM; in the test on HepG2 it was > 100 µM; in test [5], 89.4 µM.
On to `C=CCc1cc(-c2cccc([N+](=O)[O-])c2)ccc1O`, for which the IC50 (in the test with HUVEC; in the test on A549; in the test on HepG2; in test [5]) was > 100 µM each time.
